According to article PMC12376879 (RSC Advances, 2025):

Molecular target: human serum albumin (HSA) (Homo sapiens, UniProt P02768)
Assay: Isothermal titration calorimetry with HSA
Assay type: binding
Method in brief: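 HSA (60 μM) in the sample cell, titrated with test compound from the syringe. All solutions were in 5% DMSO in 20 mM phosphate buffer, pH 7.4, with the same solution in the reference cell. Concentrations were set by A280. The run was 19 injections (0.4 μl, then 18 × 2 μl) at 150 s intervals, stirring at 750 rpm. Ligand-into-buffer dilution heats were subtracted. Ka, n, ΔH and ΔS were fitted; ΔG was calculated from them.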

human serum albumin (HSA), sequence (P02768 25-609): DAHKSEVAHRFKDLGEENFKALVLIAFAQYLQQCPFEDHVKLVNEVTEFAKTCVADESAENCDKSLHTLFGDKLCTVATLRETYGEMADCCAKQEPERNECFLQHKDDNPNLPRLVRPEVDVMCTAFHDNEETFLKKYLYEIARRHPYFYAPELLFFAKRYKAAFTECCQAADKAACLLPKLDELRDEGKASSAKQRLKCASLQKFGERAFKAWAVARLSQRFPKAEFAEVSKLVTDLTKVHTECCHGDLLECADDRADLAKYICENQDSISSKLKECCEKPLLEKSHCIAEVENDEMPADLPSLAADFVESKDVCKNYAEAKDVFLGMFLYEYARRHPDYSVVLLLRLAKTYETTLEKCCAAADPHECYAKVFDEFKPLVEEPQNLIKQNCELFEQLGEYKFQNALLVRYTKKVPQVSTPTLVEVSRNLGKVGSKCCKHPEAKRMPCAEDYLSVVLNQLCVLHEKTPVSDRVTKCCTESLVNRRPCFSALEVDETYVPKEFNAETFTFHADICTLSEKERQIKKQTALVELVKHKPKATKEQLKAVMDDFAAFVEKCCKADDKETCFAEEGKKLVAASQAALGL

- Enthalpy (ΔHm), ITC (298 K, HSA): -10.6 kJ/mol
- Gibbs free energy (ΔGm), ITC (298 K, HSA): -28.6 kJ/mol
- Stoichiometry (n), ITC (298 K, HSA): 0.9
- Entropy (ΔS) of binding to HSA (calculated from ITC results): +60.4 J K^−1 mol^−1
Compound: Cc1ccnc2c1NC(=O)c1cccnc1N2C1CC1 [nevirapine]
